Reference: ChEMBL document CHEMBL5107944, “Rational design of selective inhibitors of PARP4” (RSC Med Chem, 2021)
Blank lines part the entries; values can stand above or below the compound they belong to.

What was measured:
[1] = molecular target: T1, Protein mono-ADP-ribosyltransferase PARP15 (Homo sapiens, UniProt Q460N3); test: (§1) Inhibition of N-terminal His-tagged human PARP15 catalytic domain expressed in Escherichia coli BL21 (DE3) preincubated with 6-a-NAD+ for 5 to 10 mins followed by enzyme addition and measured after 60 mins using NAD+ as substrate byHRP based chemiluminescence assay
T1 sequence (Q460N3 whole entry): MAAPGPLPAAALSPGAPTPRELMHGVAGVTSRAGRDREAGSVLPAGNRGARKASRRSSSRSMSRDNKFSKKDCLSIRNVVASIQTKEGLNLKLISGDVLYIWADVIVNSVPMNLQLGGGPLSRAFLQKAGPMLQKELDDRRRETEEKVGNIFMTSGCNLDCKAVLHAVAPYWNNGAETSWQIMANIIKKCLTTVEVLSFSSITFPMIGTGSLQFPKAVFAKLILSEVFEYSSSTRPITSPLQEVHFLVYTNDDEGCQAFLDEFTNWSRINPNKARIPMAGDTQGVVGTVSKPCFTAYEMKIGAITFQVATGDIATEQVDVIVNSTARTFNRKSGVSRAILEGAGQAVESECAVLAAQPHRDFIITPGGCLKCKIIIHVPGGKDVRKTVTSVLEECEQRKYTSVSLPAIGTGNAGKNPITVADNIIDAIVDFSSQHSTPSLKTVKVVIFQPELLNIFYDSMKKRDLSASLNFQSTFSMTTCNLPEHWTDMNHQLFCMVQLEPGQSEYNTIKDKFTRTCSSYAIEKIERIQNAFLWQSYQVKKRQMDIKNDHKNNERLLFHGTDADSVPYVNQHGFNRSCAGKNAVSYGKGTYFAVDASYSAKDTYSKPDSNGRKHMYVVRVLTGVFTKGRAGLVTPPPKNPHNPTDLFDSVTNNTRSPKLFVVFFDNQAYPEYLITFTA
Procedure, shortened: (§2)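 Plate-based PASTA assay. His6-SRPK2 is captured on nickel-coated wells as the ADP-ribosylation substrate in HEPES pH 7.5 buffer with NaCl, MgCl2 and TCEP. Recombinant PARP is added at 4–400 nM (2×). Inhibitor (0–200 μM) is premixed with 200 μM 6-a-NAD+ (2×) and reacted 60 min at 30 °C. Incorporated label is click-conjugated to biotin-azide and detected with streptavidin-HRP by chemifluorescence (ex 570/em 600). IC50 is the mean of ≥3 independent assays.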

[2] = molecular target: Protein mono-ADP-ribosyltransferase PARP4 (Homo sapiens, UniProt Q9UKK3); test: as §1, with “His-tagged recombinant” for “His-tagged”, “PARP4 brct-catalytic” for “PARP15 catalytic”, “domain (369 to 573 residues)” for “domain”; procedure, shortened: as §2
Sequence of Protein mono-ADP-ribosyltransferase PARP4 (Q9UKK3 whole entry, the tested form may be a part): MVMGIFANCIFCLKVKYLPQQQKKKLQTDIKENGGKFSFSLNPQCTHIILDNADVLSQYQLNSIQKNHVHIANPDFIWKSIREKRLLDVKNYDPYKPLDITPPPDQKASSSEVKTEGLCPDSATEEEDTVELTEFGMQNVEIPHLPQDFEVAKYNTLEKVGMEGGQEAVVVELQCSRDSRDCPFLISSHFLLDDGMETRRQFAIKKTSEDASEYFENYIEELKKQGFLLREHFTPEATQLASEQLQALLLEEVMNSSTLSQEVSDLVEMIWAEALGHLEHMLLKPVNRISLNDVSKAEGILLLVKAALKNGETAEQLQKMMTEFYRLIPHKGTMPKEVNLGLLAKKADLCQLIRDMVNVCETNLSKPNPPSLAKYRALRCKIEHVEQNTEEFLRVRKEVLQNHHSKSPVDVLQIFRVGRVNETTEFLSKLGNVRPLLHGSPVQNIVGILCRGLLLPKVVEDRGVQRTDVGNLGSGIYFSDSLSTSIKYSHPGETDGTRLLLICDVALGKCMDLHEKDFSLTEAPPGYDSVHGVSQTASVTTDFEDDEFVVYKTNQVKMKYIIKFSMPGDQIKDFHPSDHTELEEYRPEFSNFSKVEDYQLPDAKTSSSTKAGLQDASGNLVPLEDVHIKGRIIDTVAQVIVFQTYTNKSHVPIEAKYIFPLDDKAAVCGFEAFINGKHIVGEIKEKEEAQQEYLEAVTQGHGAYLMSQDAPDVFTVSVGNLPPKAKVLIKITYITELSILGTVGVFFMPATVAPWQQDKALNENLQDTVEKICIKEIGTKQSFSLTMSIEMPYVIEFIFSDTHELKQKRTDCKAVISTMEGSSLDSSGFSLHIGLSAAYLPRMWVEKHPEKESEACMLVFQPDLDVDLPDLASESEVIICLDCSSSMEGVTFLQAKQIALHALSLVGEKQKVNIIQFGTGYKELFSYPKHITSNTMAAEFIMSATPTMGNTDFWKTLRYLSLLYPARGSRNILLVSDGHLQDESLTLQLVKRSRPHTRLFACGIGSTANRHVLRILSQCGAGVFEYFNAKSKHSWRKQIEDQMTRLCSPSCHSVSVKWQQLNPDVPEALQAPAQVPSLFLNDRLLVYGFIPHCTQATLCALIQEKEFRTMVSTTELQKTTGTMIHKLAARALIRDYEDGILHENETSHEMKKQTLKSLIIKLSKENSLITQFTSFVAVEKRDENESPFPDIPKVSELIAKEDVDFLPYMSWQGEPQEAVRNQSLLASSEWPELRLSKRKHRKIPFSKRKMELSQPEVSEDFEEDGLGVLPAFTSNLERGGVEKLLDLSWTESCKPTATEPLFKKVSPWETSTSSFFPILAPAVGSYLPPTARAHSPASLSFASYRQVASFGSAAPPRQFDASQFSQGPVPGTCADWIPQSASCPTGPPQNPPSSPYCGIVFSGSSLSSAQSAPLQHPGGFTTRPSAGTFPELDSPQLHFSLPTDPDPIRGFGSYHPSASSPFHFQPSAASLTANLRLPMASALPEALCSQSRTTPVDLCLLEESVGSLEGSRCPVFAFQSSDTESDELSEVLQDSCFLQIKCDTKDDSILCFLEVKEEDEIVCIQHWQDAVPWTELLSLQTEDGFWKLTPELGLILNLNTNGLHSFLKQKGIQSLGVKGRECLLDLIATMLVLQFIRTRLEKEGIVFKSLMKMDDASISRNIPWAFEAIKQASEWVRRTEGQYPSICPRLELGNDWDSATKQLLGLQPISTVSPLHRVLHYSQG

[3] = molecular target: Poly [ADP-ribose] polymerase 2 (Homo sapiens, UniProt Q9UGN5); test: Inhibition of N-terminal His-tagged full length human PARP2 expressed in Escherichia coli BL21 (DE3) preincubated with 6-a-NAD+ for 5 to 10 mins followed by enzyme addition and measured after 60 mins using NAD+ as substrate byHRP based chemiluminescence assay; procedure, shortened: as §2
Sequence of Poly [ADP-ribose] polymerase 2 (Q9UGN5 whole entry): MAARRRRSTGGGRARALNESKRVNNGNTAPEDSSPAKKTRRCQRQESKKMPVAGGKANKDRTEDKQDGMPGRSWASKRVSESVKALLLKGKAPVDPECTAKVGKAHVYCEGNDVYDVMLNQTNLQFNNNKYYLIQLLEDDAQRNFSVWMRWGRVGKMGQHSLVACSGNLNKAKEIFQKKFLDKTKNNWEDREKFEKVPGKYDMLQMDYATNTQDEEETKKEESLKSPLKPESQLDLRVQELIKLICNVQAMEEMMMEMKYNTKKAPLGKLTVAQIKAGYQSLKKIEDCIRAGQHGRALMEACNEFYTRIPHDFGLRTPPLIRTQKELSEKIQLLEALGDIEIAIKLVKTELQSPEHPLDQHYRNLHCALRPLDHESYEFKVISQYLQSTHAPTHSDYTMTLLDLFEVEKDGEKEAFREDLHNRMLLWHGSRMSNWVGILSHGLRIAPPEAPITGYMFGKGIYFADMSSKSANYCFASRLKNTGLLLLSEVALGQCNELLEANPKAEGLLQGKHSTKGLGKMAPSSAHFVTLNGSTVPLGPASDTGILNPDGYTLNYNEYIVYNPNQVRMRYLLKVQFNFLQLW

[4] = molecular target: Poly [ADP-ribose] polymerase 1 (Homo sapiens, UniProt P09874); test: Inhibition of N-terminal His-tagged full length human PARP1 expressed in Escherichia coli BL21 (DE3) preincubated with 6-a-NAD+ for 5 to 10 mins followed by enzyme addition and measured after 60 mins using NAD+ as substrate byHRP based chemiluminescence assay; procedure, shortened: as §2
Sequence of Poly [ADP-ribose] polymerase 1 (P09874 whole entry): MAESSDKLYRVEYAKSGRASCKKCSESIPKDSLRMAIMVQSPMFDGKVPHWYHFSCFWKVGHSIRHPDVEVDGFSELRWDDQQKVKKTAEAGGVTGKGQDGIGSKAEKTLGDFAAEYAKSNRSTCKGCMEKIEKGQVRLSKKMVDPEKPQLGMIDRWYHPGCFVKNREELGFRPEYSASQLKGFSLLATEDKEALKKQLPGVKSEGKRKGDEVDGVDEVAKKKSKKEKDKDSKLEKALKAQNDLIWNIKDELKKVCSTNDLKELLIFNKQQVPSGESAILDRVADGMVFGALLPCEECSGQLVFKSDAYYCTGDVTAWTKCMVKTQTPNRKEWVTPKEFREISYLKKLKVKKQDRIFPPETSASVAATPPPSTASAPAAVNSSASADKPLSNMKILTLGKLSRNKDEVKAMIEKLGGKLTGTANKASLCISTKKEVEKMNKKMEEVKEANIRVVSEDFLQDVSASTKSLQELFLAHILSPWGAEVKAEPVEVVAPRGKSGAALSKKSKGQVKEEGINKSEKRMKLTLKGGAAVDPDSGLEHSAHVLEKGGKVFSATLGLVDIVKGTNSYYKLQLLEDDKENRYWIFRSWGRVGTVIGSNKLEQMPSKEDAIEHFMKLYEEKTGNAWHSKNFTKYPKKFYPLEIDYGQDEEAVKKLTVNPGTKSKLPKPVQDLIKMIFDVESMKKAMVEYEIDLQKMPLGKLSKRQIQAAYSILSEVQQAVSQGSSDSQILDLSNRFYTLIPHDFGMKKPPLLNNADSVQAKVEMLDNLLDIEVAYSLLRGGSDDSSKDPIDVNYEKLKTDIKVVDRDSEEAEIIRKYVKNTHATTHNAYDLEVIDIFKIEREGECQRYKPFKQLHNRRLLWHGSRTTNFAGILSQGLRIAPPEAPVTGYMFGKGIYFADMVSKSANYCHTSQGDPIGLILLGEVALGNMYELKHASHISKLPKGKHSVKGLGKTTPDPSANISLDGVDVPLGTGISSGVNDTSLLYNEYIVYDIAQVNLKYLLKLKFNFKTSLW

[5] = molecular target: T2, Protein mono-ADP-ribosyltransferase PARP11 (Homo sapiens, UniProt Q9NR21); test: Inhibition of N-terminal His-tagged full length human PARP11 expressed in Escherichia coli BL21 (DE3) preincubated with 6-a-NAD+ for 5 to 10 mins followed by enzyme addition and measured after 60 mins using NAD+ as substrate byHRP based chemiluminescence assay; procedure, shortened: as §2
T2 sequence (Q9NR21 whole entry): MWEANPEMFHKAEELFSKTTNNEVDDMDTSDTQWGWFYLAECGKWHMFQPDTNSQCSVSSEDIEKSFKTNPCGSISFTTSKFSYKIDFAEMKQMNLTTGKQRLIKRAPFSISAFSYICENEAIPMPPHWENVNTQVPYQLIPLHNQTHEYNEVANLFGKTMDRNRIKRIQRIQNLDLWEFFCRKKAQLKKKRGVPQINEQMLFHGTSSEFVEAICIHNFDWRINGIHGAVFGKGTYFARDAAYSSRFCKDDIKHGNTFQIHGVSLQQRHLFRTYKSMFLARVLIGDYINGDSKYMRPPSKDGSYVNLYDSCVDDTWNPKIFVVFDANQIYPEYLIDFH

- IC50 [1]: 3300 nM
SMILES: CC#Cc1cc(C)c2nc(CSc3ncccn3)[nH]c(=O)c2c1

- IC50 [2]: 1900 nM
SMILES: Cc1cc(Br)cc2c(=O)[nH]c(CSc3ccc(C(=O)O)cc3)nc12

- IC50 [3]: 2000 nM
- IC50 [2]: 800 nM
- IC50 [4]: 2500 nM
SMILES: Cc1cc(Br)cc2c(=O)[nH]c(CSc3ncccn3)nc12

- IC50 [2]: 2700 nM
SMILES: Cc1cc(I)cc2c(=O)[nH]c(CSc3ncccn3)nc12

- IC50 [3]: 800 nM
- IC50 [5]: 200 nM
SMILES: Cc1cccc2c(=O)[nH]c(CSc3ncccn3)nc12

- IC50 [2]: 500 nM
- IC50 [4]: 100 nM
SMILES: Cc1cc(C)c2nc(CSc3ncccn3)[nH]c(=O)c2c1

- IC50 [2]: 800 nM
SMILES: Cc1cc(I)cc2c(=O)[nH]c(CSc3ccc(C(=O)O)cc3)nc12
